Laboratory results reported in ChEMBL document CHEMBL1132240, “Design and synthesis of modified quinolones as antitumoral acridones” (J Med Chem, 1999).

Assays:
[1] = system: bone marrow cells (human); test: Relative cytotoxicity against Human bone marrow samples; Value is in range, activity expressed as IC90
HL-60 [2] = test: Relative cytotoxicity against Human promyelocytic Leukemia(HL-60) cells; Value is in range, activity expressed as IC50; format: functional, cell-based
Method in brief: (§1)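 Second-stage assay on HL-60 (5 × 10^4/well) and soybean-agglutinin-negative mononuclear marrow cells (5 × 10^5/well) from six healthy donors. Four wells per concentration, 48 h at 37 °C, then [125I]iododeoxyuridine plus fluorodeoxyuridine for 18 h. Inhibition from fractional uptake decrease; IC50/IC90 by median-effect equation. Ranges are antilog(mean log ± 2SD); ratios use mean antilogs.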

[3] = Ratio of antilog(mean log IC50 in bone marrow sample) and antolog(mean log IC90) in HL-60); format: functional
Method in brief: as §1

[4] = Ratio of antilog(mean log IC90 in bone marrow sample) and antolog(mean log IC90) in HL-60); format: functional
Method in brief: as §1

[5] = system: bone marrow cells (human); test: Relative cytotoxicity against Human bone marrow samples; Value is in range, activity expressed as IC50
[6] = Ratio of antilog(mean log IC50 in bone marrow sample) and antolog(mean log IC50) in HL-60); format: functional
Method in brief: as §1

HL-60 [7] = test: Relative cytotoxicity against Human promyelocytic Leukemia(HL-60) cells; Value is in range, activity expressed as IC90; format: functional
Method in brief: as §1

B16 [8] = test: Cytotoxic activity against solid tumor, B16 (murine melanoma) concentration of agent required to reduce cell viability by 90%; format: functional; conditions: Mus musculus
Method in brief: (§2)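 Modified MTT assay. Cells seeded per well with graded drug: CHO 2.5 × 10^3, B16 5 × 10^3, P388 and LLC 10^4, HL-60 and LoVo 5 × 10^4. After 68 h, MTT (2.5 mg/mL) added for 4 h at 37 °C. Formazan dissolved in DMSO and A550 read. Inhibition taken as fractional A550 decrease vs control. IC50/IC90 from Chou's median-effect equation.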

[9] = Ratio of cytotoxicity of compound towards bone marrow sample and to that of HL-60 was determined as IC50BM/IC50HL; format: functional
Method in brief: as §1

[10] = system: Lewis lung carcinoma cell line; test: Cytotoxic activity against solid tumor LLC(Lewis lung carcinoma), concentration of agent required to reduce cell viability by 50%; format: functional, cell-based; conditions: Mus musculus
Method in brief: as §2

CHO [11] = test: Cytotoxic activity against solid tumor, CHO (Chinese hamster ovaric carcinoma) concentration of agent required to reduce cell viability by 50%; format: functional, cell-based; conditions: Cricetulus griseus
Method in brief: as §2

B16 [12] = test: Cytotoxic activity against solid tumor, B16 (murine melanoma) concentration of agent required to reduce cell viability by 50%; format: functional, cell-based; conditions: Mus musculus
Method in brief: as §2

CHO [13] = test: Cytotoxic activity against solid tumor, CHO (Chinese hamster ovaric carcinoma) concentration of agent required to reduce cell viability by 90%; format: functional; conditions: Cricetulus griseus
Method in brief: as §2

P388 [14] = test: Cytotoxic activity against murine lymphocytic leukemia P388 concentration of agent required to reduce cell viability by 90%; format: functional; conditions: Mus musculus
Method in brief: as §2

HL-60 [15] = test: Cytotoxic activity against human promyelocytic leukemia HL-60 concentration of agent required to reduce cell viability by 90%; format: functional
Method in brief: as §2

[16] = Ratio of cytotoxicity of compound towards bone marrow sample and to that of HL-60 was determined as IC50BM/IC90HL; format: functional
Method in brief: as §1

P388 [17] = test: Cytotoxic activity against murine lymphocytic leukemia P388 concentration of agent required to reduce cell viability by 50%; format: functional, cell-based; conditions: Mus musculus
Method in brief: as §2

[18] = Ratio of cytotoxicity of compound towards bone marrow sample and to that of HL-60 was determined as IC90BM/IC90HL; format: functional
Method in brief: as §1

HL-60 [19] = test: (§3) Relative cytotoxicity against human promyelocytic leukemia(HL-60) cells; format: functional
Method in brief: as §1

LoVo [20] = test: Cytotoxic activity against solid tumor, LoVo, (human colon adenocarcinoma) concentration of agent required to reduce cell viability by 50%; format: functional, cell-based
Method in brief: as §2

Homo sapiens [21] = species: Homo sapiens; test: Relative cytotoxicity against human bone marrow samples; format: functional
Method in brief: as §1

HL-60 [22] = test: Cytotoxic activity against human promyelocytic leukemia HL-60 concentration of agent required to reduce cell viability by 50%; format: functional, cell-based
Method in brief: as §2

HL-60 [23] = test: as §3; format: functional, cell-based
Method in brief: as §1

LoVo [24] = test: Cytotoxic activity against solid tumor, LoVo, (human colon adenocarcinoma) concentration of agent required to reduce cell viability by 90%; format: functional
Method in brief: as §2

[25] = system: Lewis lung carcinoma cell line; test: Cytotoxic activity against solid tumor LLC(Lewis lung carcinoma), concentration of agent required to reduce cell viability by 90%; format: functional; conditions: Mus musculus
Method in brief: as §2

Homo sapiens [26] = species: Homo sapiens; test: Relative cytotoxicity against Human bone marrow samples; Value is in range, activity expressed as IC90; format: functional
Method in brief: as §1

CHO [27] = test: Cytotoxic activity against solid tumor, CHO (Chinese hamster ovaric carcinoma) Concentration of agent required to reduce cell viability by 50%; format: functional, cell-based; conditions: Cricetulus griseus
Method in brief: as §2

LoVo [28] = test: Cytotoxic activity against solid tumor, LoVo, (human colon adenocarcinoma) Concentration of agent required to reduce cell viability by 90%; format: functional
Method in brief: as §2

B16 [29] = test: Cytotoxic activity against solid tumor, B16 (murine melanoma) Concentration of agent required to reduce cell viability by 50%; format: functional, cell-based; conditions: Mus musculus
Method in brief: as §2

LoVo [30] = test: Cytotoxic activity against solid tumor, LoVo, (human colon adenocarcinoma) Concentration of agent required to reduce cell viability by 50%; format: functional, cell-based
Method in brief: as §2

B16 [31] = test: Cytotoxic activity against solid tumor, B16 (murine melanoma) Concentration of agent required to reduce cell viability by 90%; Not observed; format: functional, cell-based; conditions: Mus musculus
Method in brief: as §2

HL-60 [32] = test: Cytotoxic activity against Human promyelocytic Leukemia HL-60 Concentration of agent required to reduce cell viability by 50%; format: functional, cell-based
Method in brief: as §2

Homo sapiens [33] = species: Homo sapiens; test: Relative cytotoxicity against Human bone marrow samples; Value is in range, activity expressed as IC50; format: functional
Method in brief: as §1

P388 [34] = test: Cytotoxic activity against Murine Lymphocytic Leukemia P388 Concentration of agent required to reduce cell viability by 50%; format: functional, cell-based; conditions: Mus musculus
Method in brief: as §2

HL-60 [35] = test: Cytotoxic activity against Human promyelocytic Leukemia HL-60 Concentration of agent required to reduce cell viability by 90%; format: functional
Method in brief: as §2

[36] = system: Lewis lung carcinoma cell line; test: Cytotoxic activity against solid tumor LLC(Lewis lung carcinoma), concentration of agent required to reduce cell viability by 90%; not observed; format: functional, cell-based; conditions: Mus musculus
Method in brief: as §2

CHO [37] = test: Cytotoxic activity against solid tumor, CHO (Chinese hamster ovaric carcinoma) Concentration of agent required to reduce cell viability by 90%; Not observed; format: functional, cell-based; conditions: Cricetulus griseus
Method in brief: as §2

P388 [38] = test: Cytotoxic activity Murine Lymphocytic Leukemia P388 Concentration of agent required to reduce cell viability by 90%; format: functional; conditions: Mus musculus
Method in brief: as §2

P388 [39] = test: In vivo antitumor activity against Murine P388 Leukemia at 20 mg/kg dose;(Median survival time of treated mice)/(median survival time of controls) x100; format: functional, Mus musculus
Method in brief: (§4)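 Female BD2F1 mice (8 weeks, 20-22 g), eight per group, given 10^5 P388 cells ip on day 0. From 24 h later, drug was given ip once daily for 9 days as a micronized suspension in 0.5% carboxymethylcellulose. Deaths were recorded daily over a 33-day study. %T/C = median survival time of treated / median survival time of controls × 100; >125 taken as significant.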

P388 [40] = test: In vivo antitumor activity against Murine P388 Leukemia at 6.67 mg/kg dose;(Median survival time of treated mice)/(median survival time of controls) x100; format: functional, Mus musculus
Method in brief: as §4

P388 [41] = test: In vivo antitumor activity against Murine P388 Leukemia at 60 mg/kg dose;(Median survival time of treated mice)/(median survival time of controls) x100; format: functional, Mus musculus
Method in brief: as §4

CHO [42] = test: Cytotoxic activity against solid tumor, CHO (Chinese hamster ovaric carcinoma) Concentration of agent required to reduce cell viability by 90%; format: functional; conditions: Cricetulus griseus
Method in brief: as §2

P388 [43] = test: In vivo antitumor activity against Murine P388 Leukemia at 25 mg/kg dose;(Median survival time of treated mice)/(median survival time of controls) x100; format: functional, Mus musculus
Method in brief: as §4

P388 [44] = test: In vivo antitumor activity against Murine P388 Leukemia at 50 mg/kg dose;(Median survival time of treated mice)/(median survival time of controls) x100; format: functional, Mus musculus
Method in brief: as §4

B16 [45] = test: Cytotoxic activity against solid tumor, B16 (murine melanoma) Concentration of agent required to reduce cell viability by 90%; format: functional; conditions: Mus musculus
Method in brief: as §2

P388 [46] = test: In vivo antitumor activity against Murine P388 Leukemia at 100 mg/kg dose;(Median survival time of treated mice)/(median survival time of controls) x100; format: functional, Mus musculus
Method in brief: as §4

P388 [47] = test: In vivo antitumor activity against Murine P388 Leukemia at 75 mg/kg dose;(Median survival time of treated mice)/(median survival time of controls) x100; format: functional, Mus musculus
Method in brief: as §4

SMILES	IC50 (HL-60 [2]) [µM]	Ratio [3]	Ratio [4]	Ratio [6]	IC90 (HL-60 [7]) [µM]	IC90 (B16 [8]) [µM]	Ratio [9]	IC50 [10] [µM]	IC50 (CHO [11]) [µM]	IC50 (B16 [12]) [µM]	IC90 (CHO [13]) [µM]	IC90 (P388 [14]) [µM]	IC90 (HL-60 [15]) [µM]	Ratio [16]	IC50 (P388 [17]) [µM]	Ratio [18]	IC90 (HL-60 [19]) [µM]	IC50 (LoVo [20]) [µM]	IC50 (Homo sapiens [21]) [µM]	IC90 [25] [µM]	other results
O=C1c2c(O)ccc(O)c2C(=O)c2c(NCCNCCO)ccc(NCCNCCO)c21 [MITOXANTRONE]	3.35	2.1	11.6	4.8	8.03																IC90 [1]: 38.7 µM; IC50 [5]: 27.6 µM
COc1cc([C@@H]2c3cc4c(cc3[C@@H](O[C@@H]3O[C@@H]5CO[C@@H](C)O[C@H]5[C@H](O)[C@H]3O)[C@H]3COC(=O)[C@H]23)OCO4)cc(OC)c1O [ETOPOSIDE]						1.9	1.8	1.1	0.35	0.32	7.7	0.63	3.1	0.9	0.24	5.6	0.73	2.3	0.99	4.5	IC90 (Homo sapiens [21]): 7.02 µM; IC50 (HL-60 [22]): 1.2 µM; IC50 (HL-60 [23]): 0.367 µM; IC90 (LoVo [24]): 44 µM
CCN(CC)CCn1c2cc(N3CCC(O)CC3)c(N)cc2c(=O)c2c(O)cc(O)cc21	0.51	0.3	1.1	0.4	0.657			8.7													IC90 (Homo sapiens [26]): 0.672 µM; IC50 (CHO [27]): 23 µM; IC90 (LoVo [28]): > 32 µM; IC50 (B16 [29]): 1.7 µM; IC50 (LoVo [30]): > 32 µM; IC90 (B16 [31]): Not observed; IC50 (HL-60 [32]): 2.2 µM; IC50 (Homo sapiens [33]): 0.168 µM; IC50 (P388 [34]): 0.62 µM; IC90 (HL-60 [35]): 3.6 µM; IC90 [36]: Not observed; IC90 (CHO [37]): Not observed; IC90 (P388 [38]): 1.6 µM
CCN(CC)CCn1c2cc(Cl)c(N)cc2c(=O)c2c(O)cc(OC)cc21						4	1.2	5	1.1	1.6	5.9	8	8.4	0.8	3.8	4.1	2.93	1.5	3.26	11	T/C (P388 [39]): 97%; T/C (P388 [40]): 83%; IC90 (Homo sapiens [21]): 14.8 µM; T/C (P388 [41]): 100%; IC50 (HL-60 [22]): 4.2 µM; IC50 (HL-60 [23]): 1.86 µM; IC90 (LoVo [24]): 6.3 µM
CCN(CC)CCn1c2cc(Cl)c(N)cc2c(=O)c2c(O)cc(O)cc21	3.61	0.2	0.7	0.3	5.74			3.6												11	IC90 (CHO [42]): 6.3 µM; IC90 (Homo sapiens [26]): 6.46 µM; IC50 (CHO [27]): 1.5 µM; IC90 (LoVo [28]): 14 µM; IC50 (B16 [29]): 1 µM; IC50 (LoVo [30]): 5.4 µM; T/C (P388 [43]): 105%; T/C (P388 [44]): 109%; IC90 (B16 [45]): 5.9 µM; T/C (P388 [46]): 111%; IC50 (HL-60 [32]): 3.9 µM; IC50 (Homo sapiens [33]): 1.52 µM; IC50 (P388 [34]): 1.4 µM; T/C (P388 [47]): 110%; IC90 (HL-60 [35]): 10 µM; IC90 (P388 [38]): 3.5 µM
